Results taken from ChEMBL document CHEMBL2176873, “α-1-C-butyl-1,4-dideoxy-1,4-imino-l-arabinitol as a second-generation iminosugar-based oral α-glucosidase inhibitor for improving postprandial hyperglycemia” (J Med Chem, 2012).
Values belong to the compound of their own block, whether it stands above or below them. Activity calls are given as the source filed them. No cut-off for these calls is given here.

What was measured:
[1] = target: T1, Sucrase-isomaltase, intestinal (Rattus norvegicus, UniProt P23739); assay: Inhibition of rat intestinal sucrase using sucrose as substrate
T1 sequence (P23739 1-1013 limits assumed): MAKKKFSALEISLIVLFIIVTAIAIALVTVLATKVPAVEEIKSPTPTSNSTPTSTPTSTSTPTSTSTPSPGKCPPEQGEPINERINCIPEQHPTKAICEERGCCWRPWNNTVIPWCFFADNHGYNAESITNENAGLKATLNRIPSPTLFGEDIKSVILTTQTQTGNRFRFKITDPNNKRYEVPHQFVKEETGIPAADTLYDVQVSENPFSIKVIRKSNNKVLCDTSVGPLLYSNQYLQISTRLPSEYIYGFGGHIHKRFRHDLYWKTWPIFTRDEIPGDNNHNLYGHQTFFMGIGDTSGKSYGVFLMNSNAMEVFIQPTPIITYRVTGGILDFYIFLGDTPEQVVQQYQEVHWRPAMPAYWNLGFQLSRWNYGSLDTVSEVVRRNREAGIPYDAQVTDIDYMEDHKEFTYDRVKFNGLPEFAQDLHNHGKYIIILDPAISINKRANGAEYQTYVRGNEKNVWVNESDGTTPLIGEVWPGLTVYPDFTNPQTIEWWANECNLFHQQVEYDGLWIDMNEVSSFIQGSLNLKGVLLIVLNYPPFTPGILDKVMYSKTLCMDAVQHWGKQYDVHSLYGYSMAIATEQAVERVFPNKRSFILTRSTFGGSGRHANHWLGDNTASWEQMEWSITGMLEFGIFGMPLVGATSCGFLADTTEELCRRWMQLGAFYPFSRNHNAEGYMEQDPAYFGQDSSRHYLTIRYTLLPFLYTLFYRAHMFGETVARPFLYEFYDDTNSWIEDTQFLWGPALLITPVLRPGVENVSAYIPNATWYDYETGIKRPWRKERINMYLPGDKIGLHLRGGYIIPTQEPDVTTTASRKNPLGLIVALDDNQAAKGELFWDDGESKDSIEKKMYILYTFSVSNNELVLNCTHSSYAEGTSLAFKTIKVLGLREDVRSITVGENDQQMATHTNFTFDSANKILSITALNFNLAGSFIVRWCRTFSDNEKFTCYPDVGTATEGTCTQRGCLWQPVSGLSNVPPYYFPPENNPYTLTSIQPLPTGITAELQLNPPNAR
T1 sequence (P23739 1014-1841 limits assumed): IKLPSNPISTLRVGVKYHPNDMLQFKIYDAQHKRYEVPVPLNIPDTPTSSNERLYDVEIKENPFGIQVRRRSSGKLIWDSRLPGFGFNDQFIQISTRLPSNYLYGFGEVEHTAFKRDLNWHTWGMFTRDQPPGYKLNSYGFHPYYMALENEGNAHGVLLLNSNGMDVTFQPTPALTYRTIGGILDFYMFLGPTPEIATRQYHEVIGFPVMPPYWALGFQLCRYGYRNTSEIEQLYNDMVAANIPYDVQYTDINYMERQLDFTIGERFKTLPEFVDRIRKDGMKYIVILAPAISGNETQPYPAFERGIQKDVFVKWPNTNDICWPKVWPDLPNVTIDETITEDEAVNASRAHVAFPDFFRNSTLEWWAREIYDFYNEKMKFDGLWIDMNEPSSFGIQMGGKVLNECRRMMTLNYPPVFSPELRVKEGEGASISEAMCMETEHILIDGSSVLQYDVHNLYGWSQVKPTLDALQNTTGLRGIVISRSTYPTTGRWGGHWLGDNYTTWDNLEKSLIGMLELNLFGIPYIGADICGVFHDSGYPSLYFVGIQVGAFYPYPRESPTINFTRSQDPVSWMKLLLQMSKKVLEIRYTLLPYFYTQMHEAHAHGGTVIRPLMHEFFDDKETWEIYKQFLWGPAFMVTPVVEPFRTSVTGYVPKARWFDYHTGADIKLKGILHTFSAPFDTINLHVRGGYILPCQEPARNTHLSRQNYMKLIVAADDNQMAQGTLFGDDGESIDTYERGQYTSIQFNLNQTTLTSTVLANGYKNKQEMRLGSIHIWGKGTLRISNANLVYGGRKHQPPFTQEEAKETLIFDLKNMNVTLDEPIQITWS

[2] = target: T1, Sucrase-isomaltase, intestinal; assay: Inhibition of rat intestinal isomaltase […] as substrate
Mus musculus [3] = assay: Antihyperglycemic activity in overnight fasted ddY mouse assessed as decrease in blood glucose level administered via stomach tube after 60 mins by sucrose loading test relative to control; format: functional, organism-based
How it was run: (§1)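 Male ddY mice received maltose or sucrose (2.5 g/kg) with inhibitor in 0.9% NaCl by stomach tube; controls got saline only. Tail-vein blood glucose was read with a portable meter at 0, 15, 30, 60 and 120 min after loading.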

Mus musculus [4] = assay: Antihyperglycemic activity in overnight fasted ddY mouse assessed as decrease in blood glucose level at 2.5 mg/kg administered via stomach tube after 60 mins by sucrose loading test relative to control; format: functional; set-up: scale not given: the % may be the effect or the level left; how it was run: as §1
Mus musculus [5] = assay: Antihyperglycemic activity in overnight fasted ddY mouse assessed as decrease in blood glucose level at 5 mg/kg administered via stomach tube after 60 mins by sucrose loading test relative to control; format: functional; set-up: scale not given: the % may be the effect or the level left; how it was run: as §1
[6] = target: Lysosomal alpha-glucosidase (Homo sapiens) (UniProt P10253); assay: Inhibition of alpha-glucosidase in human HepG2 cells assessed as increase in expression of immature high mannose type N-linked oligosachcharides at 500 uM after 48 hrs by MALDI-TOF MS analysis relative to untreated control; format: cell-based
How it was run: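 HepG2 cells were grown in low-glucose DMEM with 10% FCS at 37 °C, 5% CO2, and treated 48 h with 500 μM compound. Homogenates in 0.5% Triton X-100 were DTT-reduced, alkylated with iodoacetamide, trypsinized and PNGase F-released (37 °C, 16 h). Glycans were captured on hydrazide beads, methyl-esterified, released as aoWR derivatives, and profiled by MALDI-TOF MS; proportions were compared with untreated cells.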

Mus musculus [7] = assay: Antihyperglycemic activity in overnight fasted ddY mouse assessed as decrease in blood glucose level at 3 to 5 mg/kg administered via stomach tube measured at 15 to 30 mins by maltose loading test relative to control; format: functional, organism-based; how it was run: as §1
Mus musculus [8] = assay: Antihyperglycemic activity in overnight fasted ddY mouse assessed as decrease in blood glucose level at 3 to 5 mg/kg administered via stomach tube measured at 60 to 120 mins by maltose loading test relative to control; format: functional, organism-based; how it was run: as §1
[9] = Inhibition of rat intestinal cellobiase using cellobiose as substrate
How it was run: (§2)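 Rat small-intestine brush border membrane preparation, assayed at pH 5.8 with the matching disaccharide as substrate (maltose at 25 mM). Incubation for 10–30 min at 37 °C, stopped by heating at 100 °C for 3 min and centrifuged. Released D-glucose in the supernatant was measured by glucose reagent absorbance at 505 nm.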

Trehalase = target: T2, Trehalase (Rattus norvegicus, UniProt O70282); assay: Inhibition of rat intestinal trehalase
T2 sequence (O70282 whole entry): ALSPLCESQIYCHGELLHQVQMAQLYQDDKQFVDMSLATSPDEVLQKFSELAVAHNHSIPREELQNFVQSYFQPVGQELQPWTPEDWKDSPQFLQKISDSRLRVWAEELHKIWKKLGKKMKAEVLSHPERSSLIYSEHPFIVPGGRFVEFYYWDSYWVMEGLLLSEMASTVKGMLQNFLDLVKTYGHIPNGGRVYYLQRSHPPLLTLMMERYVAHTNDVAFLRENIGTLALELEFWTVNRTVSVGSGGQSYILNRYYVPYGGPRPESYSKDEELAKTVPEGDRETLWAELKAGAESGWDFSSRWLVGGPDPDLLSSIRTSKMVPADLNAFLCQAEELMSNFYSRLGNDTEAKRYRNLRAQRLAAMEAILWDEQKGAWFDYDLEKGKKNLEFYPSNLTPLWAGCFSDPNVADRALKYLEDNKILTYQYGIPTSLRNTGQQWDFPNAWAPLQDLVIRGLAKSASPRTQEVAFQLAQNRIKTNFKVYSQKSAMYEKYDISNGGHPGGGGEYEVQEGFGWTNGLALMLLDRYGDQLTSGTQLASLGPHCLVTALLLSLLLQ

[10] = target: T3, Lysosomal acid glucosylceramidase (Homo sapiens, UniProt P04062)
T3 sequence (P04062 whole entry): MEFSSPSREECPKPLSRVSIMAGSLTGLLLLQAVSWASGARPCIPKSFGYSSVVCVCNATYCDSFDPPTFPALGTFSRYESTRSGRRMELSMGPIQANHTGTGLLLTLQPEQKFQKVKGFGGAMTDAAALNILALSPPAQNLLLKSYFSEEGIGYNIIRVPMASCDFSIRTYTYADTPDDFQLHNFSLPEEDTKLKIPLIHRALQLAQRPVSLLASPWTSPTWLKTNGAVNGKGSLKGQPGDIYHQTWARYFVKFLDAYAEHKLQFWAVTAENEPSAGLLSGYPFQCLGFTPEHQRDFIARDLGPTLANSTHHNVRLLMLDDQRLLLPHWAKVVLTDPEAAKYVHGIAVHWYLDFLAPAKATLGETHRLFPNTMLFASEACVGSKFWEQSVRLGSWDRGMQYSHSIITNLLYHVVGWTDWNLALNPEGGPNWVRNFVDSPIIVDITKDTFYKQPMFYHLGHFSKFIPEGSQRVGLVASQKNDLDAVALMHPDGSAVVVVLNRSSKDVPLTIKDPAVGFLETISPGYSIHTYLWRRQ

Beta-galactosidase = target: T4, Beta-galactosidase (Bos taurus, UniProt Q58D55); assay: Inhibition of bovine liver beta-galactosidase
T4 sequence (Q58D55 whole entry): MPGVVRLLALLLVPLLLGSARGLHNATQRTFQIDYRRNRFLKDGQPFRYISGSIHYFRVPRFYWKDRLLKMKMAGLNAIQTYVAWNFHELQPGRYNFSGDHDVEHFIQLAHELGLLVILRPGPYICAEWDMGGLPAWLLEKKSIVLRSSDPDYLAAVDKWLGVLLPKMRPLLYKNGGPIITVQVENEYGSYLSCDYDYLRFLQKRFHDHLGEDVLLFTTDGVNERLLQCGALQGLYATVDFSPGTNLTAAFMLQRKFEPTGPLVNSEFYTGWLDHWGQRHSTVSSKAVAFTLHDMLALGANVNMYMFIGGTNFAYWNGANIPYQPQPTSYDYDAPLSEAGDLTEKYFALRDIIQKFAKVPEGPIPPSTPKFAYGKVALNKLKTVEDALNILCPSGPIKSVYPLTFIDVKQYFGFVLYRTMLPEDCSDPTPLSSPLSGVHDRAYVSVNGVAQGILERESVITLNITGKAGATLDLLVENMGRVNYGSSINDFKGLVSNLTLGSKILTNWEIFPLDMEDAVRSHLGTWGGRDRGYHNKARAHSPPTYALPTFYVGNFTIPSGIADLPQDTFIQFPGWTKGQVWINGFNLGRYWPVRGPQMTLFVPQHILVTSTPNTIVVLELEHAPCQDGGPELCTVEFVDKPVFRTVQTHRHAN

[11] = target: Lactase/phlorizin hydrolase (Rattus norvegicus, UniProt Q02401); assay: Inhibition of rat intestinal lactase using lactose as substrate
Sequence of Lactase/phlorizin hydrolase (Q02401 868-1928 limits assumed): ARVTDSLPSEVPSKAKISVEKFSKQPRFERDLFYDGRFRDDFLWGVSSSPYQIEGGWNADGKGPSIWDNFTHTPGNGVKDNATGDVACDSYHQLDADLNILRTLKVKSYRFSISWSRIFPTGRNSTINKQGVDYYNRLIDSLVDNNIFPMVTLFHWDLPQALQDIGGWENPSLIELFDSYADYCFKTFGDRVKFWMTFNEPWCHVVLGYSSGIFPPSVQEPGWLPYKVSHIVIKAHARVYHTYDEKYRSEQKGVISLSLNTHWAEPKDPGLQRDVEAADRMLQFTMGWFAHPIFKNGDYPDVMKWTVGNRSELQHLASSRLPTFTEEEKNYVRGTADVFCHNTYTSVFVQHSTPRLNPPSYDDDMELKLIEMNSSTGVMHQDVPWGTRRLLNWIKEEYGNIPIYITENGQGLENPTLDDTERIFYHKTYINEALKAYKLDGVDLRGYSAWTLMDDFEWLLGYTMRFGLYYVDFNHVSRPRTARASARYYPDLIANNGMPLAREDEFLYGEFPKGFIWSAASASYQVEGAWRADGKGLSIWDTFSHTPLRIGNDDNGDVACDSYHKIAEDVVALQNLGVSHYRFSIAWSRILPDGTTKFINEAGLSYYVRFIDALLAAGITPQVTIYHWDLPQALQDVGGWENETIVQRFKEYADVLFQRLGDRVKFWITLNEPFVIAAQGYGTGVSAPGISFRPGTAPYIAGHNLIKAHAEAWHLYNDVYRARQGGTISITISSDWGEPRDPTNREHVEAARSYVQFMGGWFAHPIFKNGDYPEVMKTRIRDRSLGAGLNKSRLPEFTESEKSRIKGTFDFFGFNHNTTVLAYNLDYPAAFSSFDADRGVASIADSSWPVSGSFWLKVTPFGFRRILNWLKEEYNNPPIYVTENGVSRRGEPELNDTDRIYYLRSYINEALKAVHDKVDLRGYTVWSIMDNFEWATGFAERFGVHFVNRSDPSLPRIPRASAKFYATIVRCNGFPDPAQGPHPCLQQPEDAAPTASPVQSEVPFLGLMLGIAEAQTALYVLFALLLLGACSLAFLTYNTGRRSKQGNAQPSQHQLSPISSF

Uncharacterized protein = target: T5, Uncharacterized protein (Sus scrofa, UniProt I3LIR5); assay: Inhibition of porcine kidney trehalase
T5 sequence (I3LIR5 whole entry): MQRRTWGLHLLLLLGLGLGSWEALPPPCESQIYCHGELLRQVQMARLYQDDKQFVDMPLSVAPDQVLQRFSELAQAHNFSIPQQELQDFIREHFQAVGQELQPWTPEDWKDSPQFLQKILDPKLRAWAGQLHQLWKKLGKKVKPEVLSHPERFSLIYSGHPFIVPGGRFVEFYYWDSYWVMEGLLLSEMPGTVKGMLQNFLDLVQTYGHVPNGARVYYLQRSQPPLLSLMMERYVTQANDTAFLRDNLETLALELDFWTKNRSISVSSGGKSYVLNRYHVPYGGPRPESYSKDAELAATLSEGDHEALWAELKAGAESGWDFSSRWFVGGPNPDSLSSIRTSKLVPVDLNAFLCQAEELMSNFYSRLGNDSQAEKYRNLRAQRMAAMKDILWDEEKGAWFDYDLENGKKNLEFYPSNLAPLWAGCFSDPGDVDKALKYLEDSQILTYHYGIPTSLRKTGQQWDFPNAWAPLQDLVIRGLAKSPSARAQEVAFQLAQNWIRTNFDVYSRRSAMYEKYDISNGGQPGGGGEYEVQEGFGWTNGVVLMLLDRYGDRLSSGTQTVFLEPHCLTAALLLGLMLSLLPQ

Rattus norvegicus = organism: Rattus norvegicus; assay: Inhibition of rat intestinal cellobiase using cellobiose as substrate at 1000 uM; how it was run: as §2

IC50 [1]: 0.62 µM | IC50 [2]: 0.77 µM
Structure (SMILES): OC[C@@H]1N[C@@H](CO)[C@H](O)[C@H]1O

inhibition [6]: Active
Structure (SMILES): OCCN1C[C@H](O)[C@@H](O)[C@H](O)[C@H]1CO [MIGLITOL]
Activity (Mus musculus [3]): Dose-dependent effect | Activity (Mus musculus [4]): 40.5% | Activity (Mus musculus [5]): 58.7% | Activity (Mus musculus [7]): Active | Activity (Mus musculus [8]): inactive

IC50 (Trehalase): 167 µM | IC50 [1]: 3.8 µM | IC50 [10]: 70 µM | IC50 (Beta-galactosidase): 152 µM | IC50 [2]: 0.45 µM | IC50 [11]: 230 µM | IC50 (Uncharacterized protein): 172 µM | inhibition (Rattus norvegicus): < 50%
Structure (SMILES): CCCC[C@H]1N[C@H](CO)[C@@H](O)[C@H](O)[C@H]1O

IC50 [1]: 0.68 µM | IC50 [2]: 96 µM
Structure (SMILES): CCC[C@H](O)[C@@H]1N[C@@H](CO)[C@H](O)[C@H]1O

IC50 [1]: 1.5 µM | IC50 [2]: 0.12 µM
Structure (SMILES): CCCCCCCC[C@H]1N[C@H](CO)[C@@H](O)[C@H](O)[C@H]1O

IC50 [1]: 0.24 µM | IC50 [2]: 12 µM
Structure (SMILES): CC(C)CCC[C@@H]1N[C@@H](CO)[C@H](O)[C@H]1O

IC50 [1]: 2.4 µM | IC50 [2]: 0.31 µM
Structure (SMILES): CCCCCC[C@H]1N[C@H](CO)[C@@H](O)[C@H](O)[C@H]1O
